In ChEMBL document CHEMBL1153485, “Synthesis and biological evaluation of novel 1-(4-methoxyphenethyl)-1H-benzimidazole-5-carboxylic acid derivatives and their precursors as antileukemic agents” (Bioorg Med Chem Lett, 2009) one finds Activity and IC50 data, which are given here for 22 compounds.

Active and inactive are the calls of the source. The rule behind the calls is not given here. Where only a bound is given, the exact number is not on record here.

Format in all cases: functional, cell-based
Test [1] relates to K562. Kind of test: Induction of apoptosis in human K562 cells assessed as DNA strand breakage at 100 uM after 72 hrs using ethidium bromide staining by agarose gel electrophoresis.
Test [2] concerns K562. Kind of test: Cytotoxicity against human K562 cells. The gist of the method: (§1)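 K562 and CEM cells; IC50 values calculated from both trypan blue counting and MTT assays.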
Test [3] concerns CCRF-CEM. Kind of test: Cytotoxicity against human CEM cells. The gist of the method:
as §1

Test [4] concerns K562. Briefly: Cytotoxicity against human K562 cells at 100 uM within 48 hrs by trypan blue exclusion assay. The method in brief:
(§2)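 Leukemic cells treated with derivatives dissolved in DMSO at […]; DMSO-only cells at the amount used for the top concentration served as vehicle control. Viable cells counted by trypan blue at 24 h intervals until stationary phase.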

The test system of test [5] is CCRF-CEM. Briefly: Cytotoxicity against human CEM cells at 100 uM within 48 hrs by trypan blue exclusion assay. The gist of the method:
as §2

The subject of test [6] is K562. Briefly: Cytotoxicity against human K562 cells at 250 uM within 48 hrs by trypan blue exclusion assay. The gist of the method:
as §2

The subject of test [7] is CCRF-CEM. Briefly: Cytotoxicity against human CEM cells at 250 uM within 48 hrs by trypan blue exclusion assay. The method in brief: as §2
Test [8] concerns K562. Kind of test: Induction of cell cycle arrest at M phase in human K562 cells assessed as reduction in phosphorylated histone H3 level at 5 uM after 24 hrs by Western blot analysis.
In test [9] the test system is K562. Kind of test: Induction of cell cycle arrest at M phase in human K562 cells assessed as reduction in phosphorylated histone H3 level at 10 uM after 24 hrs by Western blot analysis.
Test [10] relates to K562. Kind of test: Induction of cell cycle arrest in human K562 cells assessed as reduction in PCNA level at 5 to 10 uM after 24 hrs by Western blot analysis. Background: In western blotting, separated proteins are transferred to a membrane and probed.
Test [11] concerns K562. Kind of test: Induction of cell cycle arrest at G2/M phase in human K562 cells assessed as down-regulation of cyclin B1 at 5 to 10 uM after 24 hrs by Western blot analysis.
Test [12] concerns K562. Briefly: Induction of cell cycle arrest at S phase in human K562 cells assessed as down-regulation of CDK2 at 10 uM after 24 hrs by Western blot analysis.
Test [13] has as its system K562. Briefly: Induction of p21 activation in human K562 cells at 5 to 10 uM after 24 hrs by Western blot analysis.
In test [14] the test system is K562. Briefly: Induction of apoptosis in human K562 cells assessed as DNA strand breakage at 10 uM after 72 hrs using ethidium bromide staining by agarose gel electrophoresis.
In test [15] the test system is K562. Briefly: Induction of apoptosis in human K562 cells assessed as upregulation of BAD protein at 30 uM by SDS-PAGE. The conditions noted are these: TDE = time-dependent effect. The gist of the method:
(§3)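 K562 cells treated with […] compound for 12 and 24 h; DMSO-treated cells grown 24 h as vehicle control. Lysates separated by SDS-PAGE, transferred to PVDF, probed with specific primary and secondary antibodies for BAD, BCL2 and PARP.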

Test [16] concerns K562. Kind of test: Induction of apoptosis in human K562 cells assessed as down-regulation of BCL2 protein at 30 uM after 12 hrs by SDS-PAGE. The gist of the method: as §3
Test [17] has as its system K562. Briefly: Induction of apoptosis in human K562 cells assessed as PARP cleavage at 30 uM after 12 hrs by SDS-PAGE. The method in brief:
as §3

In test [18] the test system is K562. Kind of test: Cell cycle arrest in human K562 cells assessed as accumulation at S phase at 1 to 10 uM after 8 to 48 hrs by FACS analysis. The method in brief: (§4)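 K562 cells treated with […] compound, analysed by FACS for cell cycle distribution; DMSO-treated cells as vehicle control.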
The test system of test [19] is K562. Briefly: Cell cycle arrest in human K562 cells assessed as accumulation at G2/M phase at 1 to 10 uM after 8 to 48 hrs by FACS analysis. The gist of the method: as §4

The term IC50 denotes the concentration that gives 50% inhibition. Read a high IC50 as weaker potency. As to `COc1ccc(CCn2c(-c3ccc(C(C)(C)C)cc3)nc3cc(C(=O)O)ccc32)cc1`, the outcome in the test with K562 [1] was Active. Moreover, the IC50 in the test on K562 [2] came to 40 µM; in the test with CCRF-CEM [3], 42 µM.

On to `COc1ccc(CCn2c(-c3ccc(F)c(N)c3)nc3cc(C(=O)O)ccc32)cc1`, for which the IC50 came out at 180 µM in the test on K562 [2] and 182 µM with CCRF-CEM [3].

With `COc1ccc(CCn2c(-c3ccc(F)c([N+](=O)[O-])c3)nc3cc(C(=O)O)ccc32)cc1`, the IC50 in the test on K562 [2] is 135 µM; with CCRF-CEM [3], 132 µM.

`COC(=O)c1ccc2c(c1)nc(-c1cccc(OC)c1)n2CCc1ccc(OC)cc1`: the figures for the IC50 in the test with K562 [2] and in the test on CCRF-CEM [3] were 136 µM and 138 µM, respectively. The result in the test on K562 [4], with CCRF-CEM [5], in the test with K562 [6] and with CCRF-CEM [7] was Active.

Take `COC(=O)c1ccc2c(c1)nc(-c1ccc(C(C)(C)C)cc1)n2CCc1ccc(OC)cc1`: the IC50 in the test with K562 [2] was found to be 70 µM; in the test on CCRF-CEM [3], 68 µM. For the same compound, the outcome with K562 [4], in the test on CCRF-CEM [5], in the test with K562 [6] and in the test with CCRF-CEM [7] was Active.

For the compound `COC(=O)c1ccc2c(c1)nc(-c1ccc(F)c([N+](=O)[O-])c1)n2CCc1ccc(OC)cc1`, the result in the test on K562 [8], with K562 [9], in the test with K562 [10], with K562 [11], with K562 [12] and in the test with K562 [13] was Active. For the same compound, the outcome with K562 [14], in the test on K562 [16], in the test with K562 [17], in the test on K562 [4], in the test on CCRF-CEM [5] and in the test with K562 [6] was Active. Also, the result with CCRF-CEM [7], in the test with K562 [18] and with K562 [19] was Active. Besides, the Activity result in the test with K562 [15] is “tde”. Further, the IC50 in the test on K562 [2] was found to be 3 µM; in the test on CCRF-CEM [3] it was 4 µM.

For the compound `COC(=O)c1ccc2c(c1)nc(-c1ccc(F)c(N)c1)n2CCc1ccc(OC)cc1`, the figures for the 50% inhibitory concentration (IC50) in the test on K562 [2] and with CCRF-CEM [3] were 78 µM and 75 µM, respectively.

For `COc1ccc(CCn2c(-c3ccccc3)nc3cc(C(=O)O)ccc32)cc1`, the IC50 in the test on K562 [2] and in the test on CCRF-CEM [3] was > 250 µM each time.

On to `COc1ccc(CCn2c(-c3c(F)cccc3F)nc3cc(C(=O)O)ccc32)cc1`, for which the IC50 with K562 [2] came out at 80 µM; in the test on CCRF-CEM [3] it was 85 µM.

For the compound `COC(=O)c1ccc2c(c1)nc(-c1cccc(Br)c1)n2CCc1ccc(OC)cc1`, the IC50 in the test on K562 [2] and with CCRF-CEM [3] was > 250 µM each time.

In the case of `COC(=O)c1ccc2c(c1)nc(-c1ccc(N)cc1)n2CCc1ccc(OC)cc1`, the IC50 in the test on K562 [2] came to 180 µM; with CCRF-CEM [3] it was 175 µM.

Regarding `COC(=O)c1ccc2c(c1)nc(-c1ccc(Cl)cc1Cl)n2CCc1ccc(OC)cc1`, the IC50 with K562 [2] and in the test with CCRF-CEM [3] was > 250 µM each time.

As to `COc1ccc(CCn2c(-c3cccc(OC)c3)nc3cc(C(=O)O)ccc32)cc1`, the figures for the IC50 in the test with K562 [2] and with CCRF-CEM [3] were 200 µM and 195 µM, respectively.

Turning to `COc1ccc(CCn2c(-c3ccccc3F)nc3cc(C(=O)O)ccc32)cc1`, the IC50 with K562 [2] is 240 µM; in the test with CCRF-CEM [3] it was 244 µM.

With `COc1ccc(CCn2c(-c3ccc([N+](=O)[O-])cc3)nc3cc(C(=O)O)ccc32)cc1`, the values for the IC50 in the test on K562 [2] and in the test on CCRF-CEM [3] were 250 µM and 245 µM, respectively.

With `COc1ccc(CCn2c(-c3cccc(Br)c3)nc3cc(C(=O)O)ccc32)cc1`, the IC50 stood at 124 µM with K562 [2] and 120 µM in the test with CCRF-CEM [3]. Moreover, the outcome in the test with K562 [4], with CCRF-CEM [5], with K562 [6] and in the test on CCRF-CEM [7] was Active.

On to `COc1ccc(CCn2c(-c3ccc(Cl)cc3Cl)nc3cc(C(=O)O)ccc32)cc1`, for which the IC50 in the test on K562 [2] stood at 110 µM; in the test with CCRF-CEM [3], 102 µM. The result in the test on K562 [4], in the test with CCRF-CEM [5], in the test on K562 [6] and with CCRF-CEM [7] was Active.

Turning to `COC(=O)c1ccc2c(c1)nc(-c1ccccc1F)n2CCc1ccc(OC)cc1`, the result in the test with K562 [1], in the test on K562 [4], in the test with CCRF-CEM [5], with K562 [6] and with CCRF-CEM [7] was Active. For the same compound, the IC50 amounted to 56 µM with K562 [2] and 55 µM in the test with CCRF-CEM [3].

Take `COC(=O)c1ccc2c(c1)nc(-c1ccc([N+](=O)[O-])cc1)n2CCc1ccc(OC)cc1`: the IC50 in the test with K562 [2] was 120 µM; in the test on CCRF-CEM [3], 122 µM.

As to `COc1ccc(CCn2c(-c3ccc(N)cc3)nc3cc(C(=O)O)ccc32)cc1`, the IC50 in the test on K562 [2] and with CCRF-CEM [3] was > 250 µM each time.

`COC(=O)c1ccc2c(c1)nc(-c1c(F)cccc1F)n2CCc1ccc(OC)cc1`: the IC50 with K562 [2] turned out to be 84 µM; with CCRF-CEM [3] it was 85 µM. Also, the result in the test with K562 [4], in the test on CCRF-CEM [5], with K562 [6] and with CCRF-CEM [7] was Active.

`COC(=O)c1ccc2c(c1)nc(-c1ccccc1)n2CCc1ccc(OC)cc1`: the IC50 came out at 64 µM in the test on K562 [2] and 65 µM in the test on CCRF-CEM [3]. Moreover, the outcome with K562 [4], in the test on CCRF-CEM [5], in the test on K562 [6] and in the test on CCRF-CEM [7] was Active.
